This note sets out measurements from PMC2784041 (Environmental Microbiology, 2009).

Where two headings read alike, the source gives them in different places.

Holding throughout (test): spectrophotometric ring-cleavage assay, non-linear Michaelis-Menten fit
The test system of one assay is EXDO-K2_s162. The format is biochemical. Particulars: read-out: Km (μM) ^b; 50 mM K/Na-phosphate pH 8.0, air-saturated; partially purified enzyme. Summed up:
(§1)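 Enzyme came from E. coli EPI300-T1R fosmid clones grown at 37°C in LB with 0.01% L-arabinose and 25 μg ml−1 chloramphenicol, harvested in late exponential phase. Extracts were partially purified by anion exchange chromatography. Ring-cleavage product was followed spectrophotometrically in 50 mM air-saturated K/Na-phosphate pH 8.0 (catechol ε375, 3-methylcatechol ε388, 2,3-dihydroxybiphenyl ε434). Km was obtained from initial velocities over 1–100 μM substrate by non-linear Michaelis–Menten regression.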

In a further assay the test system is EXDO-K2_s3. The format is biochemical. Particulars: read-out: Km (μM) ^b; 50 mM K/Na-phosphate pH 8.0, air-saturated; partially purified enzyme. An outline of the steps:
as §1

The subject of a further assay is EXDO-D_s45. The format is biochemical, uncultured bacterium. Particulars: read-out: Km (μM) ^b; 50 mM K/Na-phosphate pH 8.0, air-saturated; partially purified enzyme. Summed up: as §1
In the next assay the test system is EXDO-K2_s129. The format is biochemical. Particulars: read-out: Km (μM) ^b; 50 mM K/Na-phosphate pH 8.0, air-saturated; partially purified enzyme. An outline of the steps: as §1
In the next assay the test system is EXDO-D_s4. The format is biochemical, uncultured bacterium. Particulars: read-out: Km (μM) ^b; 50 mM K/Na-phosphate pH 8.0, air-saturated; partially purified enzyme. Summed up: as §1
For a further assay, the system named is EXDO-K2_s7. The format is biochemical. Particulars: read-out: Km (μM) ^b; 50 mM K/Na-phosphate pH 8.0, air-saturated; partially purified enzyme. Summed up: as §1
For another assay, the system named is EXDO-Dbt_s207. The format is biochemical. Particulars: read-out: Km (μM) ^b, partially purified enzyme.
The next assay relates to EXDO-D_s151. The format is biochemical, uncultured bacterium. Particulars: read-out: Km (μM) ^b; 50 mM K/Na-phosphate pH 8.0, air-saturated; partially purified enzyme. An outline of the steps: as §1
The mark [1] stands for this setting: 50 mM K/Na-phosphate pH 8.0, air-saturated.

With `Oc1cccc(-c2ccccc2)c1O` [2,3-dihydroxybiphenyl], the Km with EXDO-K2_s162 worked out at 1 ± 0.1 µM; in the assay with EXDO-K2_s3 it was 2.1 ± 0.2 µM; with EXDO-D_s45, 0.61 ± 0.08 µM; in the assay with EXDO-K2_s129 it was 2.1 ± 0.2 µM; in the assay on EXDO-D_s4, 3.7 ± 0.6 µM; in the assay with EXDO-K2_s7 it was 0.84 ± 0.08 µM. Further, the Michaelis constant (Km) with EXDO-Dbt_s207 (setting [1]) stood at 4.2 ± 0.7 µM.
Consider `Cc1cccc(O)c1O` [3-methylcatechol], for which the Km with EXDO-K2_s162 was found to be 4.3 ± 0.7 µM; in the assay with EXDO-K2_s3 it was 4.5 ± 0.6 µM; with EXDO-D_s45, 0.27 ± 0.1 µM; in the assay on EXDO-K2_s129 it was 9.3 ± 1.1 µM; in the assay with EXDO-D_s4, 1.8 ± 0.3 µM; in the assay on EXDO-K2_s7, 4.6 ± 0.4 µM. The Km in the assay on EXDO-Dbt_s207 (setting [1]) stood at 13.6 ± 1.9 µM; in the assay with EXDO-D_s151, 3.5 ± 1.5 µM.
For the compound `Oc1ccccc1O` [catechol], the Km with EXDO-D_s45 was found to be 0.27 ± 0.03 µM; with EXDO-D_s4 it was 1.4 ± 0.2 µM; in the assay on EXDO-Dbt_s207 (setting [1]), 35 ± 5 µM; with EXDO-D_s151, 1.1 ± 0.2 µM.
With `Oc1ccc2ccccc2c1O` [1,2-dihydroxynaphthalene], the Michaelis constant (Km) with EXDO-Dbt_s207 (50 mM acetic acid/NaOH pH 5.5, air-saturated) is 11.6 ± 1.4 µM.

Broadly, the Km is the substrate concentration at which the rate is half of its maximum.
